# Test results taken from ChEMBL document CHEMBL5034013, “Discovery of VNRX-7145 (VNRX-5236 Etzadroxil): An Orally Bioavailable β-Lactamase Inhibitor for Enterobacterales Expressing Ambler Class A, C, and D Enzymes” (J Med Chem, 2021).
# Key:
# [1] = Apparent permeability across basolateral to apical side in human Caco-2 cells at 5 uM measured after 2 hrs by LC-MS/MS method; type: ADME, cell-based; details: caco-2, 2 h
# [2] = Apparent permeability across apical to basolateral side in human Caco-2 cells at 5 uM measured after 2 hrs by LC-MS/MS method; type: ADME, cell-based; details: caco-2, 2 h
# Klebsiella pneumoniae [3] = experiment: Antibacterial activity against Klebsiella pneumoniae expressing SHV-1/TEM-1/KPC-2 assessed as concentration required to restore ceftibuten activity incubated for 16 to 20 hrs in presence of 1 ug/ml ceftibuten by broth microdilution method; type: functional; details: time 16-20 hrs
# Klebsiella pneumoniae [4] = experiment: Antibacterial activity against Klebsiella pneumonia 217917 expressing CMY-2/TEM-1 assessed as concentration required to restore ceftibuten activity incubated for 16 to 20 hrs in presence of 1 ug/ml ceftibuten by broth microdilution method; type: functional; details: time 16-20 hrs
# Outline: (§1)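 Tested against a 25-strain challenge panel of clinical E. coli and K. pneumoniae isolates carrying ESBL (n = 5), KPC (n = 11), class C (n = 4) or OXA-48 (n = 5) β-lactamases. Ceftibuten was held at 1 μg/mL while the BLI concentration varied. The read-out was the BLI concentration that rescued ceftibuten activity.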
# Klebsiella pneumoniae [5] = experiment: Antibacterial activity against Klebsiella pneumoniae expressing TEM-1/SHV-12 assessed as concentration required to restore ceftibuten activity incubated for 16 to 20 hrs in presence of 1 ug/ml ceftibuten by broth microdilution method; type: functional; details: time 16-20 hrs
# [6] = Inhibition of bacterial beta-lactamase KPC-2 using imipenem as substrate preincubated for 15 mins followed by substrate addition and measured after 10 mins by spectrophotometric analysis; design: species or system Bacteria
# Outline: (§2)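 IC50 is the mean of duplicate runs on separate days. A run was repeated automatically if it differed by more than 20% from the previous result.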
# [7] = Inhibition of bacterial beta-lactamase SHV-5 using cefotaxime as substrate preincubated for 15 mins followed by substrate addition and measured after 10 mins by spectrophotometric analysis; design: species or system Bacteria; outline: as §2
# Escherichia coli [8] = experiment: Antibacterial activity against Escherichia coli expressing CTX-M-2 assessed as concentration required to restore ceftibuten activity incubated for 16 to 20 hrs in presence of 1 ug/ml ceftibuten by broth microdilution method; type: functional; details: time 16-20 hrs
# Klebsiella pneumoniae [9] = experiment: Antibacterial activity against Klebsiella pneumoniae expressing SHV-11/TEM-1/KPC-3 assessed as concentration required to restore ceftibuten activity incubated for 16 to 20 hrs in presence of 1 ug/ml ceftibuten by broth microdilution method; type: functional; details: time 16-20 hrs
# [10] = AUC in mouse at 1.2 mg/kg, sc; type: ADME, organism-based; design: dose 1.2 mg/kg; details: in vivo
# Klebsiella pneumoniae [11] = experiment: Antibacterial activity against Klebsiella pneumoniae expressing SHV-12/TEM-1/KPC-2/AmpC assessed as concentration required to restore ceftibuten activity incubated for 16 to 20 hrs in presence of 1 ug/ml ceftibuten by broth microdilution method; type: functional; details: time 16-20 hrs
# Klebsiella pneumoniae [12] = experiment: Antibacterial activity against Klebsiella pneumoniae expressing SHV-5/KPC-2/TEM-1 assessed as concentration required to restore ceftibuten activity incubated for 16 to 20 hrs in presence of 1 ug/ml ceftibuten by broth microdilution method; type: functional; details: time 16-20 hrs
# Klebsiella pneumoniae [13] = experiment: Antibacterial activity against Klebsiella pneumonia SI-C05 expressing OXA-48 assessed as concentration required to restore ceftibuten activity incubated for 16 to 20 hrs in presence of 1 ug/ml ceftibuten by broth microdilution method; type: functional; details: time 16-20 hrs; outline: as §1
# Klebsiella pneumoniae [14] = experiment: Antibacterial activity against Klebsiella pneumoniae 845670 expressing KPC assessed as concentration required to restore ceftibuten activity incubated for 16 to 20 hrs in presence of 1 ug/ml ceftibuten by broth microdilution method; type: functional; details: time 16-20 hrs
# [15] = AUC in mouse at 38 mg/kg, sc; type: ADME, organism-based; design: dose 38 mg/kg; details: in vivo
# Outline: (§3)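 Single-dose pharmacokinetics of the parent BLI in mice given subcutaneously at 1.2, 12 and 38 mg/kg. The AUC is reported in mg∗h/L and was used to check dose proportionality. The study was run to choose dosing regimens for the murine ascending UTI efficacy model.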
# Klebsiella pneumoniae [16] = experiment: Antibacterial activity against Klebsiella pneumoniae 156309 expressing SHV-11/TEM-1/KPC-2 assessed as concentration required to restore ceftibuten activity incubated for 16 to 20 hrs in presence of 1 ug/ml ceftibuten by broth microdilution method; type: functional; details: time 16-20 hrs
# Klebsiella pneumoniae [17] = experiment: Antibacterial activity against Klebsiella pneumoniae expressing OXA-48 assessed as concentration required to restore ceftibuten activity incubated for 16 to 20 hrs in presence of 1 ug/ml ceftibuten by broth microdilution method; type: functional; details: time 16-20 hrs
# Escherichia coli [18] = experiment: Antibacterial activity against Escherichia coli 849121 expressing KPC assessed as concentration required to restore ceftibuten activity incubated for 16 to 20 hrs in presence of 1 ug/ml ceftibuten by broth microdilution method; type: functional; details: time 16-20 hrs
# Klebsiella pneumoniae [19] = experiment: Antibacterial activity against Klebsiella pneumoniae expressing SHV-12/TEM-1 assessed as concentration required to restore ceftibuten activity incubated for 16 to 20 hrs in presence of 1 ug/ml ceftibuten by broth microdilution method; type: functional; details: time 16-20 hrs
# Escherichia coli [20] = experiment: Antibacterial activity against Escherichia coli expressing AmpC/SHV-12/CTX-M-15/TEM-1 assessed as concentration required to restore ceftibuten activity incubated for 16 to 20 hrs in presence of 1 ug/ml ceftibuten by broth microdilution method; type: functional; details: time 16-20 hrs
# Klebsiella pneumoniae [21] = experiment: Antibacterial activity against Klebsiella pneumonia DOV expressing OXA-48 assessed as concentration required to restore ceftibuten activity incubated for 16 to 20 hrs in presence of 1 ug/ml ceftibuten by broth microdilution method; type: functional; details: time 16-20 hrs; outline: as §1
# [22] = AUC in mouse at 12 mg/kg, sc; type: ADME, organism-based; design: dose 12 mg/kg; details: in vivo; outline: as §3
# Klebsiella pneumoniae [23] = experiment: Antibacterial activity against Klebsiella pneumoniae 196477 expressing AmpC/CMY-2/TEM-1/CTX-M-15 assessed as concentration required to restore ceftibuten activity incubated for 16 to 20 hrs in presence of 1 ug/ml ceftibuten by broth microdilution method; type: functional; details: time 16-20 hrs
# Escherichia coli [24] = experiment: Antibacterial activity against Escherichia coli 664520 expressing OXA-48 assessed as concentration required to restore ceftibuten activity incubated for 16 to 20 hrs in presence of 1 ug/ml ceftibuten by broth microdilution method; type: functional; details: time 16-20 hrs; outline: as §1
# Escherichia coli [25] = experiment: Antibacterial activity against Escherichia coli 786978 expressing KPC assessed as concentration required to restore ceftibuten activity incubated for 16 to 20 hrs in presence of 1 ug/ml ceftibuten by broth microdilution method; type: functional; details: time 16-20 hrs
# Escherichia coli [26] = experiment: Antibacterial activity against Escherichia coli expressing CTX-M-15/TEM-1 assessed as concentration required to restore ceftibuten activity incubated for 16 to 20 hrs in presence of 1 ug/ml ceftibuten by broth microdilution method; type: functional; details: time 16-20 hrs
# Escherichia coli [27] = experiment: In vivo antibacterial activity against Escherichia coli expressing TEM-1/CTX-M-15 infected in C3H/HeJ mouse assessed as log10 reduction in CFU in kidney administration of compound:ceftibuten 1:1 ratio at 1 to 300 mg/kg, sc every 12 hrs for 3 days starting from 4 days post infection and measured at 7 days post infection (reference value: 6.7 log10CFU); type: functional; details: dose 1-300 mg/kg; time 3 day
# Escherichia coli [28] = experiment: Antibacterial activity against Escherichia coli SI-P026TC expressing CMY-2/TEM-1 assessed as concentration required to restore ceftibuten activity incubated for 16 to 20 hrs in presence of 1 ug/ml ceftibuten by broth microdilution method; type: functional; details: time 16-20 hrs
# Escherichia coli [29] = experiment: Antibacterial activity against Escherichia coli expressing TEM-1/SHV-12 assessed as concentration required to restore ceftibuten activity incubated for 16 to 20 hrs in presence of 1 ug/ml ceftibuten by broth microdilution method; type: functional; details: time 16-20 hrs
# Escherichia coli [30] = experiment: In vivo antibacterial activity against Escherichia coli expressing TEM-1/CTX-M-15 infected in C3H/HeJ mouse assessed as log10 reduction in CFU in urine administration of compound:ceftibuten 1:1 ratio at 1 to 300 mg/kg, sc every 12 hrs for 3 days starting from 4 days post infection and measured at 7 days post infection (reference value: 6.7 log10CFU); type: functional; details: dose 1-300 mg/kg; time 3 day
# Klebsiella pneumoniae [31] = experiment: Antibacterial activity against Klebsiella pneumoniae expressing KPC-3/TEM-1/AmpC assessed as concentration required to restore ceftibuten activity incubated for 16 to 20 hrs in presence of 1 ug/ml ceftibuten by broth microdilution method; type: functional; details: time 16-20 hrs
# Escherichia coli [32] = experiment: In vivo antibacterial activity against Escherichia coli expressing TEM-1/CTX-M-15 infected in C3H/HeJ mouse assessed as log10 reduction in CFU in bladder administration of compound:ceftibuten 1:1 ratio at 1 to 300 mg/kg, sc every 12 hrs for 3 days starting from 4 days post infection and measured at 7 days post infection (reference value: 5.8 log10CFU); details: dose 1-300 mg/kg; time 3 day
# Escherichia coli [33] = experiment: Antibacterial activity against Escherichia coli J53 expressing SHV-5/TEM-1/AmpC assessed as concentration required to restore ceftibuten activity incubated for 16 to 20 hrs in presence of 1 ug/ml ceftibuten by broth microdilution method; type: functional; details: time 16-20 hrs
# Escherichia coli [34] = experiment: Antibacterial activity against Escherichia coli 664507 expressing OXA-48 assessed as concentration required to restore ceftibuten activity incubated for 16 to 20 hrs in presence of 1 ug/ml ceftibuten by broth microdilution method; type: functional; details: time 16-20 hrs; outline: as §1
# Klebsiella pneumoniae [35] = experiment: Antibacterial activity against Klebsiella pneumoniae 845661 expressing KPC assessed as concentration required to restore ceftibuten activity incubated for 16 to 20 hrs in presence of 1 ug/ml ceftibuten by broth microdilution method; type: functional; details: time 16-20 hrs
smiles,measurement,setting,value
CCC(=O)N[C@H]1Cc2cccc(C(=O)O)c2OB1O [LEDABORBACTAM],Papp,[1],0.15 10^-6 cm/s
same,Papp,[2],0.11 10^-6 cm/s
same,Activity,Klebsiella pneumoniae [3],1 µg/mL
same,Activity,Klebsiella pneumoniae [4],0.12 µg/mL
same,Activity,Klebsiella pneumoniae [5],0.016 µg/mL
same,IC50,[6],80 nM
same,IC50,[7],126 nM
same,Activity,Escherichia coli [8],0.004 µg/mL
same,Activity,Klebsiella pneumoniae [9],0.06 µg/mL
same,AUC,[10],7800 ng·h/mL
same,Activity,Klebsiella pneumoniae [11],0.25 µg/mL
same,Activity,Klebsiella pneumoniae [12],<=0.002 ug ml-1
same,Activity,Klebsiella pneumoniae [13],0.03 µg/mL
same,Activity,Klebsiella pneumoniae [14],<=0.002 ug ml-1
same,AUC,[15],250000 ng·h/mL
same,Activity,Klebsiella pneumoniae [16],0.5 µg/mL
same,Activity,Klebsiella pneumoniae [17],1 µg/mL
same,Activity,Escherichia coli [18],<=0.002 ug ml-1
same,Activity,Klebsiella pneumoniae [19],0.06 µg/mL
same,Activity,Escherichia coli [20],0.016 µg/mL
same,Activity,Klebsiella pneumoniae [21],0.016 µg/mL
same,AUC,[22],76000 ng·h/mL
same,Activity,Klebsiella pneumoniae [23],0.016 µg/mL
same,Activity,Escherichia coli [24],1 µg/mL
same,Activity,Escherichia coli [25],0.5 µg/mL
same,Activity,Escherichia coli [26],0.12 µg/mL
same,Activity,Escherichia coli [27],2 log10CFU/ml
same,Activity,Escherichia coli [28],0.5 µg/mL
same,Activity,Escherichia coli [29],0.03 µg/mL
same,Activity,Escherichia coli [30],4 log10CFU/ml
same,Activity,Klebsiella pneumoniae [31],0.5 µg/mL
same,Activity,Escherichia coli [32],3.2 log10CFU/ml
same,Activity,Escherichia coli [33],0.03 µg/mL
same,Activity,Escherichia coli [34],0.03 µg/mL
same,Activity,Klebsiella pneumoniae [35],2 µg/mL
